According to ChEMBL document CHEMBL4376835, “Discovery of Nonpungent Transient Receptor Potential Vanilloid 1 (TRPV1) Agonist as Strong Topical Analgesic” (J Med Chem, 2020):
Activity calls are given as the source filed them.

Assays:
[1] = Genotoxicity in ip dosed rat by micronucleus assay; format: toxicity, organism-based; details: in vivo
[2] = Genotoxicity in Salmonella typhimurium TA97 incubated for 48 hrs by Ames test; format: toxicity; details: salmonella enterica subsp. enterica serovar typhimurium
[3] = Genotoxicity in Salmonella typhimurium TA97 incubated for 48 hrs in presence of rat S9 by Ames test; format: toxicity, subcellular; details: salmonella enterica subsp. enterica serovar typhimurium, s9, 48 h
[4] = molecular target: Transient receptor potential cation channel subfamily M member 8 (Mus musculus) (UniProt Q8R4D5); assay: Agonist activity at mouse TRPM8 expressed in HEK293 cells assessed as increase in calcium influx at 0.3 to 30 uM incubated for 1 min by Fluo-4-AM dye based FLIPR assay; format: cell-based
Chain of Transient receptor potential cation channel subfamily M member 8 (Mus musculus) (Q8R4D5 whole entry): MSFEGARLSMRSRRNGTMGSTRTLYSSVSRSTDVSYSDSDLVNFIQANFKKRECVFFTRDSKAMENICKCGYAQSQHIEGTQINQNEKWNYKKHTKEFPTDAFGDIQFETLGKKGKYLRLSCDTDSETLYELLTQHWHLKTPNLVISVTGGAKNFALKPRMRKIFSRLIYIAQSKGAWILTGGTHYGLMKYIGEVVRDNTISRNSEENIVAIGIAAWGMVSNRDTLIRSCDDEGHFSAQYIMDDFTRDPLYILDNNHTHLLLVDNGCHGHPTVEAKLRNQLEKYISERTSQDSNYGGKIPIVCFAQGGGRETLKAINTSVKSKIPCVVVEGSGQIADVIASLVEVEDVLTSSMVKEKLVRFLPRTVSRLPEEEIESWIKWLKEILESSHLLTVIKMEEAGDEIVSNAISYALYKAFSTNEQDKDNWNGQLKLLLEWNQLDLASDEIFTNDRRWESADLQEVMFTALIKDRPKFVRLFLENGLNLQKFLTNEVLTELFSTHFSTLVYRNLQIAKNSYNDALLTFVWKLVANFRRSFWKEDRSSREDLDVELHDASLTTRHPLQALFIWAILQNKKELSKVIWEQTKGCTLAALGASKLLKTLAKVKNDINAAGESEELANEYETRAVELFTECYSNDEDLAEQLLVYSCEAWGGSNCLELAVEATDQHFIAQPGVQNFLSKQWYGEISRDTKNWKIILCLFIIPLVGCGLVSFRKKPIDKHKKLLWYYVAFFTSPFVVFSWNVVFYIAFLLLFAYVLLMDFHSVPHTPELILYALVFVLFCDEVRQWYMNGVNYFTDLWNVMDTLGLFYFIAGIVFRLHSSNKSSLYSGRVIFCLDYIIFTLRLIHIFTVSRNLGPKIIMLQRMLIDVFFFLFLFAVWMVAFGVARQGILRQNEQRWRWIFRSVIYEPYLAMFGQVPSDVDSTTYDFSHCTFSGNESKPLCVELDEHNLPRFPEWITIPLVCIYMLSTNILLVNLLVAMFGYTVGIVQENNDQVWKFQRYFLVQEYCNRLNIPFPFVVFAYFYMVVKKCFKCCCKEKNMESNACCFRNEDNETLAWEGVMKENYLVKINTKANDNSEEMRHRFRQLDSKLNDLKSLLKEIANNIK
How it was run: (§1)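 Cells individually transfected with a single TRP channel (TRPV1, hTRPA1, mTRPA1, mTRPV3 or mTRPM8). Intracellular calcium influx recorded by FLIPR after the test compound was applied. Each cell type was also challenged with an agonist suited to its own TRP channel.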

[5] = system: Mus musculus; assay: Induction of hypothermia in ICR mouse assessed as decrease in body temperature at 0.5 mg/kg, ip coadministered with capsaicin and measured for 7 hrs; format: functional, organism-based
[6] = Genotoxicity in Salmonella typhimurium TA1535 incubated for 48 hrs by Ames test; format: toxicity; details: salmonella enterica subsp. enterica serovar typhimurium
[7] = Genotoxicity in Salmonella typhimurium TA1538 incubated for 48 hrs by Ames test; format: toxicity; details: salmonella enterica subsp. enterica serovar typhimurium
[8] = Genotoxicity in Salmonella typhimurium TA1538 incubated for 48 hrs in presence of rat S9 by Ames test; format: toxicity, subcellular; details: salmonella enterica subsp. enterica serovar typhimurium, s9, 48 h
[9] = molecular target: Transient receptor potential cation channel subfamily V member 1 (Rattus norvegicus) (UniProt O35433); assay: Partial agonist activity at rat TRPV1 expressed in CHO cells assessed as maximal increase in 45Ca2+ uptake incubated for 5 mins by liquid scintillation counting method relative to capsaicin; format: cell-based
Chain of Transient receptor potential cation channel subfamily V member 1 (Rattus norvegicus) (O35433 whole entry): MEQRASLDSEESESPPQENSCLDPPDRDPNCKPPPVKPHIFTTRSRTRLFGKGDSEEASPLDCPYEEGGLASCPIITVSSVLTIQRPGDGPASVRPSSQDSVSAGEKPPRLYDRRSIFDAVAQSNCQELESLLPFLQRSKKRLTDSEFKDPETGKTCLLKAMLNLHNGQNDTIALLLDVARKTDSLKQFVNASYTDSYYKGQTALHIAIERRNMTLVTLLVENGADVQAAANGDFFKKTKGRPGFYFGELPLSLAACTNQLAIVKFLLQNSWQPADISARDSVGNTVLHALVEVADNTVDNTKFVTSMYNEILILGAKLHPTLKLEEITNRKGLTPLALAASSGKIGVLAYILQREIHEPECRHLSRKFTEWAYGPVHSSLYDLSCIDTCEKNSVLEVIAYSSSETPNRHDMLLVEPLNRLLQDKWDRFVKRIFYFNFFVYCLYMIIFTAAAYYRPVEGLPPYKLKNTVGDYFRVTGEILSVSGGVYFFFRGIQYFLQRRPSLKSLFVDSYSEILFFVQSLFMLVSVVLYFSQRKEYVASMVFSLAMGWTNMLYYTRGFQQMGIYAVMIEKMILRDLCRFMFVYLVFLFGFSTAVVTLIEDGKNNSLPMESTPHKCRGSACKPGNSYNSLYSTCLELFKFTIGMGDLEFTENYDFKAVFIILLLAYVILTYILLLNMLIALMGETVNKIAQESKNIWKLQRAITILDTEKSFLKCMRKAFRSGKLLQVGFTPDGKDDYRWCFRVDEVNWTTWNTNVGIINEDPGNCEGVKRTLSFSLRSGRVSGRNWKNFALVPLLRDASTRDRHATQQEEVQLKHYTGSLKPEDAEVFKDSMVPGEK
How it was run: (§2)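 Human or rat TRPV1 heterologously expressed in CHO cells; functional agonism read as 45Ca2+ uptake. Values are means of at least three experiments.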

[10] = molecular target: T1, Transient receptor potential cation channel subfamily V member 1 (Homo sapiens, UniProt Q8NER1); assay: Agonist activity at human TRPV1 expressed in HEK293 cells assessed as increase in calcium influx at 0.3 to 30 uM incubated for 1 min by Fluo-4-AM dye based FLIPR assay; format: cell-based; how it was run: as §1
T1 sequence (Q8NER1 whole entry): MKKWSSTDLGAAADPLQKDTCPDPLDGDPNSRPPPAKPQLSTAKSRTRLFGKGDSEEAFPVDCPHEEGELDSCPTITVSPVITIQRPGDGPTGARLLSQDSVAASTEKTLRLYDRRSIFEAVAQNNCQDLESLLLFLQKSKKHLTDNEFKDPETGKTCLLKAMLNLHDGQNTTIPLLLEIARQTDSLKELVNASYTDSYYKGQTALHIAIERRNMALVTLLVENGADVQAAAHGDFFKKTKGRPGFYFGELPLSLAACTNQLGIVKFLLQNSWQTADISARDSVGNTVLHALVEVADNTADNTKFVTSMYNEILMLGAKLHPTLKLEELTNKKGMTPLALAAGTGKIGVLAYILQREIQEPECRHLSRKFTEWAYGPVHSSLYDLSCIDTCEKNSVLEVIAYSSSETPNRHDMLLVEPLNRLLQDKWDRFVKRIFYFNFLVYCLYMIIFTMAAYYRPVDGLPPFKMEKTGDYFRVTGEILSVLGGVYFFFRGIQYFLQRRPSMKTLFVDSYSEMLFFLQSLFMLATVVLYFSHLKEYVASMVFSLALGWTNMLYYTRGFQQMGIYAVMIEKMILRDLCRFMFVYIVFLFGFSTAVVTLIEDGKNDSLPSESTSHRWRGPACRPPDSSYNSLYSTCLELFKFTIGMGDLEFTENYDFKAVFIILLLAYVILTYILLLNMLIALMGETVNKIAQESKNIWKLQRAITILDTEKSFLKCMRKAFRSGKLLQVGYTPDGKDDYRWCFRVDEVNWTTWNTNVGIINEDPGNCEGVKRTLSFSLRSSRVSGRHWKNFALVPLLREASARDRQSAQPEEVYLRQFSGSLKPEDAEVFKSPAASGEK

[11] = molecular target: Transient receptor potential cation channel subfamily V member 1 (Rattus norvegicus) (UniProt O35433); assay: Potency index, ratio of Ki of capsaicin to Ki for displacement of [3H]RTX from rat TRPV1 expressed in CHO cells incubated for 60 mins by scintillation counting method; format: cell-based
[12] = system: Mus musculus; assay: Antiallodynic activity against capsaicin-induced mechanical allodynia ICR mouse model assessed as inhibition of mechanical hyperalgesia administered topically 30 mins before capsaicin injection and measured over 5 mins; format: functional, organism-based
[13] = Drug uptake in porcine skin assessed as dermal accumulation applied topically as carbopol-gel with 1% formulation measured for 8 hrs by Franz diffusion cell based in vitro transdermal delivery test; format: ADME, tissue-based, Sus scrofa, Zone of skin; details: pig
[14] = molecular target: T2, Transient receptor potential cation channel subfamily V member 1 (Rattus norvegicus, UniProt O35433); assay: Displacement of [3H]-RTX from rat TRPV1 expressed in CHO cells incubated for 60 mins by radioligand competition assay based scintillation counting method; format: cell-based
T2 sequence (O35433 whole entry): as the sequence (O35433 whole entry) above

[15] = molecular target: Transient receptor potential cation channel subfamily A member 1 (Homo sapiens) (UniProt O75762); assay: Agonist activity at human TRPA1 expressed in HEK293 cells assessed as increase in calcium influx at 0.3 to 30 uM incubated for 1 min by Fluo-4-AM dye based FLIPR assay; format: cell-based; how it was run: as §1
Chain of Transient receptor potential cation channel subfamily A member 1 (Homo sapiens) (O75762 whole entry): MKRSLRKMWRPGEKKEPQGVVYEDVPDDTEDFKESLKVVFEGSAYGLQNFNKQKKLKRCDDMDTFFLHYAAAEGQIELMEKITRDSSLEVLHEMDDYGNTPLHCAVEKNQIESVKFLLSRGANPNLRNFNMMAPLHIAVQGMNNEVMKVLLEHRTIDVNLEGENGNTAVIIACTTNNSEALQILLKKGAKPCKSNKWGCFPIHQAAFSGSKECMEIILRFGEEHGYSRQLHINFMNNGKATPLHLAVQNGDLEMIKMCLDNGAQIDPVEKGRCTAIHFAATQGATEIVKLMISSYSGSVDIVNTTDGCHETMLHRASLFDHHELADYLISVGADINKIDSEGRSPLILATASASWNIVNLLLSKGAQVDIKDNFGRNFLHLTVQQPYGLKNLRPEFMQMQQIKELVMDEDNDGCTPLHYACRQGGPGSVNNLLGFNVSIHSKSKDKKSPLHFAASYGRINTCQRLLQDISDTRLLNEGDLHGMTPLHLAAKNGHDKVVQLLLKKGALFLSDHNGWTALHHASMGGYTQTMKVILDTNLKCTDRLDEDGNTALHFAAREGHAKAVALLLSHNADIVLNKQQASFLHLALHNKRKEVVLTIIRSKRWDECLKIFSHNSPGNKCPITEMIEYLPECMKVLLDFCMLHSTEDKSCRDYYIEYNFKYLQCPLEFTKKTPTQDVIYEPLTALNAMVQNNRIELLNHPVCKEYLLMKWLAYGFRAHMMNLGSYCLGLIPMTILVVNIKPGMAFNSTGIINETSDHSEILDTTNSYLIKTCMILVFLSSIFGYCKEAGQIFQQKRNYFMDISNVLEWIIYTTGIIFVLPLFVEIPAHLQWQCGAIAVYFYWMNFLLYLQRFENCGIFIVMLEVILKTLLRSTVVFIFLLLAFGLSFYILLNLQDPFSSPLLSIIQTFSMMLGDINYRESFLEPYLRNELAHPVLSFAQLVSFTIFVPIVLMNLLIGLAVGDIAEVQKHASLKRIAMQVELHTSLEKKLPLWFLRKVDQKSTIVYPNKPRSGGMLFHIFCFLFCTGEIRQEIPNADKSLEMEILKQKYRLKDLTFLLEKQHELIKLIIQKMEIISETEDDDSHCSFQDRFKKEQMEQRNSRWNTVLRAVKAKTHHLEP

[16] = molecular target: T1, Transient receptor potential cation channel subfamily V member 1; assay: Partial agonist activity at human TRPV1 expressed in CHO cells assessed as maximal increase in 45Ca2+ uptake incubated for 5 mins by liquid scintillation counting method relative to capsaicin; format: cell-based; how it was run: as §2
[17] = system: Mus musculus; assay: Induction of hypothermia in ip dosed ICR mouse assessed as decrease in body temperature measured for 7 hrs; format: functional, organism-based
[18] = Genotoxicity in Salmonella typhimurium TA104 incubated for 48 hrs in presence of rat S9 by Ames test; format: toxicity, subcellular; details: salmonella enterica subsp. enterica serovar typhimurium, s9, 48 h
[19] = Genotoxicity in Salmonella typhimurium TA98 incubated for 48 hrs in presence of rat S9 by Ames test; format: toxicity, subcellular; details: salmonella enterica subsp. enterica serovar typhimurium, s9, 48 h
[20] = Genotoxicity in Salmonella typhimurium TA100 incubated for 48 hrs by Ames test; format: toxicity; details: salmonella enterica subsp. enterica serovar typhimurium
[21] = Toxicity in ip dosed ICR mouse administered as single dose; format: organism-based; details: in vivo
[22] = Genotoxicity in CHO-WBLT cells assessed as chromosomal aberration incubated for 6 hrs in presence of rat S9 by FISH painting analysis; format: toxicity, subcellular, Cricetulus griseus; details: chinese hamster, s9, 6 h
[23] = Genotoxicity in CHO-WBLT cells assessed as chromosomal aberration incubated for 6 hrs in presence of rat S9 by Q-banding technique; format: toxicity, subcellular, Cricetulus griseus; details: chinese hamster, s9, 6 h
[24] = Toxicity in ICR mouse assessed as ear edema administered topically and measured after 30 mins; details: in vivo, topical_or_ocular, 0.5 h
How it was run: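 Ear swelling test: a solution of the agent was applied to mouse ears, and ear punch biopsies were collected 30 min later and weighed.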

[25] = system: Rattus norvegicus; assay: Analgesic activity in ip dosed L5/L6 spinal nerve ligation-induced neuropathic pain Sprague-Dawley rat model assessed as increase in paw withdrawal threshold in response to von frey filament compound administered at day 14 after ligation and measured up to 1.5 hrs after drug dosing by up and down method; format: functional
How it was run: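 Rat spinal nerve ligation model of neuropathic pain. Compound was given i.p. at 1, 2, 5 or 10 mg/kg; a gabapentin 65 mg/kg i.p. arm and a saline i.p. arm were run alongside. Von Frey withdrawal thresholds were taken pre-surgery and on days 1, 7 and 14, then at 0.5, 1 and 1.5 h post-dose. Mean±SEM, n=7-8.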

[26] = system: Mus musculus; assay: (§3) Analgesic activity in ip dosed formalin-induced nociception ICR mouse model assessed as reduction in pain behaviour by measuring less licking of formalin injected hind paw pretreated with compound 30 mins prior to formalin induction measured during first phase (0-5 mins after formalin injection) by formalin test; format: functional
How it was run: (§4)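 Mice were dosed i.p. with 0.1–10 mg/kg, with vehicle and gabapentin (50, 100 mg/kg i.p.) arms. 2% formalin was injected into the dorsal hindpaw, and paw-licking time was recorded for the first phase (5 min) and the second phase (20–30 min). ED50 was taken from the dose–response. Mean±SEM, n=8.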

[27] = Genotoxicity in Salmonella typhimurium TA1537 incubated for 48 hrs by Ames test; format: toxicity; details: salmonella enterica subsp. enterica serovar typhimurium
[28] = molecular target: T2, Transient receptor potential cation channel subfamily V member 1; assay: Agonist activity at rat TRPV1 expressed in CHO cells assessed as increase in 45Ca2+ uptake incubated for 5 mins by liquid scintillation counting method; format: cell-based
How it was run: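 Human or rat TRPV1 heterologously expressed in CHO cells; agonism read as 45Ca2+ uptake, run as previously described. Values are the mean of at least three experiments.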

[29] = system: Mus musculus; assay: as §3, with “second” for “first”, “(20-30” for “(0-5”; format: functional; how it was run: as §4
[30] = molecular target: Transient receptor potential cation channel subfamily V member 1 (Rattus norvegicus) (UniProt O35433); assay: Agonist activity at rat TRPV1 expressed in HEK293 cells assessed as increase in calcium influx at 0.3 to 30 uM incubated for 1 min by Fluo-4-AM dye based FLIPR assay; format: cell-based; how it was run: as §1
[31] = Genotoxicity in Salmonella typhimurium TA1537 incubated for 48 hrs in presence of rat S9 by Ames test; format: toxicity, subcellular; details: salmonella enterica subsp. enterica serovar typhimurium, s9, 48 h

CC(C)(C)c1nc(-c2cccc(Cl)c2)c(CNC(=O)Nc2ccc(CO)c(F)c2)s1
Activity [1]: Non-Toxic
Activity [2]: Non-Toxic
Activity [3]: Non-Toxic
Activity [4]: inactive
Activity [5]: Active
Activity [6]: Non-Toxic
Activity [7]: Non-Toxic
Activity [8]: Non-Toxic
Activity [9]: 50 to 60%
Activity [10]: Active
Ratio Ki [11]: 80
Activity [12]: Dose-dependent effect
Drug uptake [13]: Active
Ki [14]: 23.8 nM
Activity [15]: inactive
Activity [16]: 50 to 60%
Activity [17]: Dose-dependent effect
Activity [18]: Non-Toxic
Activity [19]: Non-Toxic
Activity [20]: Non-Toxic
LD50 [21]: > 200 mg/kg
Activity [22]: Non-Toxic
Activity [23]: Non-Toxic
Activity [24]: Non-Toxic
Activity [25]: Dose-dependent effect
ED50 [25]: 0.5 to 2 mg/kg
Activity [26]: Dose-dependent effect
ED50 [26]: 0.79 mg/kg
Activity [27]: Non-Toxic
EC50 [28]: 93 nM
Activity [29]: Dose-dependent effect
ED50 [29]: 0.16 mg/kg
Activity [30]: Active
Activity [31]: Non-Toxic
